Assay results taken from ChEMBL document CHEMBL1781963, “Discovery of novel hepatoselective HMG-CoA reductase inhibitors for treating hypercholesterolemia: a bench-to-bedside case study on tissue selective drug distribution” (Bioorg Med Chem Lett, 2011).

Columns and labels:
Plasma [1] = assay: fCmax in human plasma at 240 mg administered as single dose; format: ADME, cell-free
Method in brief: (§1)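 Phase 1 single ascending oral dose in healthy volunteers, with N per dose group. Total plasma Cmax and AUC(0-∞) were measured. Free-drug exposures were derived from these using plasma protein binding (human plasma fu measured at 0.5 μg/mL).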

[2] = Terminal half life in human plasma at 120 mg administered as single dose; format: ADME, cell-free; settings: read-out: beta t1/2 (converted)
Plasma [3] = assay: fAUC (0 to infinity) in human plasma at 10 mg administered as single dose; format: ADME, cell-free; method in brief: as §1
[4] = Terminal half life in human plasma at 240 mg administered as single dose; format: ADME, cell-free; settings: read-out: beta t1/2 (converted)
Plasma [5] = assay: fCmax in human plasma at 3 mg administered as single dose; format: ADME, cell-free; method in brief: as §1
[6] = Terminal half life in human plasma at 320 mg administered as single dose; format: ADME, cell-free; settings: read-out: beta t1/2 (converted)
Syrian golden hamster = assay: Inhibition of cholesterol synthesis in golden syrian hamster assessed as reduction of [14C]-cholesterol level at 10 mg/kg, po followed by 3 hrs after treated with 80 uCi, ip of [14C]-sodium acetate measured after 5 hrs by liquid scintillation counting relative to control; format: functional; settings: Mesocricetus auratus
Method in brief: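 Separate hamster groups dosed po at 10 mg/kg at t = 0 h. 14C sodium acetate ip at t = 3 h, blood 14C cholesterol at t = 5 h. Percent change vs untreated controls, n = 8/group.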

Plasma [7] = assay: fAUC (0 to infinity) in human plasma at 120 mg administered as single dose; format: ADME, cell-free; method in brief: as §1
Homo sapiens [8] = assay: Inhibition of HMG-CoA reductase in human assessed as decrease in AUC (0 to 72 hrs) of mevalonate level in plasma at 120 mg administered as single dose relative to control; format: functional
Plasma [9] = assay: fCmax in human plasma at 10 mg administered as single dose; format: ADME, cell-free; method in brief: as §1
Homo sapiens [10] = assay: Inhibition of HMG-CoA reductase in human assessed as decrease in AUC (0 to 24 hrs) of mevalonate level in plasma at 10 mg administered as single dose relative to control; format: functional
Homo sapiens [11] = assay: Inhibition of HMG-CoA reductase in human assessed as decrease in AUC (0 to 24 hrs) of mevalonate level in plasma at 240 mg administered as single dose relative to control; format: functional
L6 = assay: Inhibition of cholesterol synthesis in rat L6 cells assessed as reduction of [14C]-cholesterol level using [14C]-acetic acid preincubated for 3 hrs before addition of [14C]-acetic acid by scintillation counting; format: functional, cell-based
Method in brief: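 Cholesterol synthesis inhibition measured in rat hepatocytes and rat myocyte cell line, giving IC50 for each. Mean ± SEM of n ≥ 2 independent determinations.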

Homo sapiens [12] = assay: Inhibition of HMG-CoA reductase in human assessed as decrease in AUC (0 to 24 hrs) of mevalonate level in plasma at 120 mg administered as single dose relative to control; format: functional
Homo sapiens [13] = assay: Inhibition of HMG-CoA reductase in human assessed as decrease in AUC (0 to 72 hrs) of mevalonate level in plasma at 3 mg administered as single dose relative to control; format: functional
Plasma [14] = assay: fCmax in human plasma at 320 mg administered as single dose; format: ADME, cell-free; method in brief: as §1
[15] = AUC (0 to infinity) in human plasma at 120 mg administered as single dose; format: ADME, cell-free; design: dose 120 mg, time infinity
Method in brief: (§2)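 Phase 1 single ascending oral dose in healthy volunteers, about 5–6 subjects per dose. Total plasma drug Cmax and AUC(0-∞) were measured. Free-drug exposures were derived using plasma protein binding.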

Homo sapiens [16] = assay: Inhibition of HMG-CoA reductase in human assessed as decrease in AUC (0 to 72 hrs) of mevalonate level in plasma at 240 mg administered as single dose relative to control; format: functional
[17] = AUC (0 to infinity) in human plasma at 320 mg administered as single dose; format: ADME, cell-free; design: dose 320 mg, time infinity; method in brief: as §2
Homo sapiens [18] = assay: Inhibition of HMG-CoA reductase in human assessed as decrease in AUC (0 to 24 hrs) of mevalonate level in plasma at 3 mg administered as single dose relative to control; format: functional
[19] = Cmax in human plasma at 1 mg administered as single dose; format: ADME, organism-based; design: dose 1 mg; method in brief: as §2
[20] = Cmax in human plasma at 5 mg administered as single dose; format: ADME, organism-based; design: dose 5 mg; method in brief: as §2
Homo sapiens [21] = assay: Inhibition of HMG-CoA reductase in human assessed as decrease in AUC (0 to 24 hrs) of mevalonate level in plasma at 20 mg administered as single dose relative to control; format: functional
Plasma [22] = assay: fAUC (0 to infinity) in human plasma at 1 mg administered as single dose; format: ADME, cell-free
Homo sapiens [23] = assay: Inhibition of HMG-CoA reductase in human assessed as decrease in AUC (0 to 24 hrs) of mevalonate level in plasma at 1 mg administered as single dose relative to control; format: functional
Homo sapiens [24] = assay: Inhibition of HMG-CoA reductase in human assessed as decrease in AUC (0 to 72 hrs) of mevalonate level in plasma at 1 mg administered as single dose relative to control; format: functional
Homo sapiens [25] = assay: Inhibition of HMG-CoA reductase in human assessed as decrease in AUC (0 to 72 hrs) of mevalonate level in plasma at 5 mg administered as single dose relative to control; format: functional
Liver = assay: Ratio of fAUC (0 to 24 hrs) in liver to plasma in Sprague-Dawley rat at 25 mg/kg, po; format: ADME, organism-based; design: dose 25 mg/kg, route oral; settings: other tissue
Method in brief: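 Sprague-Dawley rats given a single oral dose (10 or 25 mg/kg). Free drug measured in liver and plasma at 0, 0.5, 1, 2, 3, 4, 7 and 24 h, n = 3/time point.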

Plasma [26] = assay: fAUC (0 to infinity) in human plasma at 160 mg administered as single dose; format: ADME, cell-free; method in brief: as §1
Plasma [27] = assay: fAUC (0 to infinity) in human plasma at 5 mg administered as single dose; format: ADME, cell-free; method in brief: as §1
Plasma [28] = assay: fCmax in human plasma at 5 mg administered as single dose; format: ADME, cell-free; method in brief: as §1
[29] = AUC (0 to infinity) in human plasma at 20 mg administered as single dose; format: ADME, cell-free; design: dose 20 mg, time infinity; method in brief: as §2
Plasma [30] = assay: fCmax in human plasma at 20 mg administered as single dose; format: ADME, cell-free; method in brief: as §1
Homo sapiens [31] = assay: Inhibition of HMG-CoA reductase in human assessed as decrease in AUC (0 to 72 hrs) of mevalonate level in plasma at 20 mg administered as single dose relative to control; format: functional
[32] = AUC (0 to infinity) in human plasma at 160 mg administered as single dose; format: ADME, cell-free; design: dose 160 mg, time infinity; method in brief: as §2
[33] = Terminal half life in human plasma at 20 mg administered as single dose; format: ADME, cell-free; settings: read-out: beta t1/2 (converted)
[34] = AUC (0 to infinity) in human plasma at 1 mg administered as single dose; format: ADME, cell-free; design: dose 1 mg, time infinity; method in brief: as §2
Homo sapiens [35] = assay: Inhibition of HMG-CoA reductase in human assessed as decrease in AUC (0 to 24 hrs) of mevalonate level in plasma at 80 mg administered as single dose relative to control; format: functional
Plasma [36] = assay: fAUC (0 to infinity) in human plasma at 80 mg administered as single dose; format: ADME, cell-free; method in brief: as §1
Plasma [37] = assay: fCmax in human plasma at 80 mg administered as single dose; format: ADME, cell-free; method in brief: as §1
Homo sapiens [38] = assay: Inhibition of HMG-CoA reductase in human assessed as decrease in AUC (0 to 24 hrs) of mevalonate level in plasma at 10 mg administered qd for 14 days relative to control; format: functional

Work on `O=C([O-])C[C@H](O)C[C@H](O)CCn1c(-c2ccc(F)cc2)nc(C(=O)NCc2cccc(F)c2)c1C1CC1.[Na+]` yielded a fCmax (Plasma [1]) of 2.69 ng/mL, a half-life [2] of 3.07 h and a fAUC (Plasma [3]) of 0.786 ng·h/mL. The half-life [4] was 4.06 h, the fCmax (Plasma [5]) was 0.016 ng/mL and the half-life [6] was 7.36 h. For the same compound, the inhibition in vivo at 10 mg/kg (Syrian golden hamster) was -43%, the fAUC (Plasma [7]) was 3.63 ng·h/mL and the “inhibition (INH)” value (Homo sapiens [8]) was -17%. For the same compound, the fCmax (Plasma [9]) was 0.1 ng/mL, the “inhibition (INH)” value (Homo sapiens [10]) was -25% and the “inhibition (INH)” value (Homo sapiens [11]) was -56%. The IC50 (L6) was 444 nM, the “inhibition (INH)” value (Homo sapiens [12]) was -46% and the “inhibition (INH)” value (Homo sapiens [13]) was -10%. The fCmax (Plasma [14]) was 12.8 ng/mL, the AUC(0-inf) [15] was 12.5 ng·h/mL and the “inhibition (INH)” value (Homo sapiens [16]) was -30%. For the same compound, the AUC(0-inf) [17] was 36 ng·h/mL and the “inhibition (INH)” value (Homo sapiens [18]) was -5%.

For `Cc1ccc(CNC(=O)c2nn(-c3ccc(F)cc3)c(CC[C@@H](O)C[C@@H](O)CC(=O)O)c2C(C)C)cc1`, the Cmax [19] was 33.5 ng/mL, the Cmax [20] was 196 ng/mL and the “inhibition (INH)” value (Homo sapiens [21]) was -34%. For the same compound, the fAUC (Plasma [22]) was 4 ng·h/mL, the “inhibition (INH)” value (Homo sapiens [23]) was -16% and the “inhibition (INH)” value (Homo sapiens [24]) was -8%. For the same compound, the “inhibition (INH)” value (Homo sapiens [25]) was 3%, the Ratio (Liver) was 128 and the fAUC (Plasma [26]) was 1280 ng·h/mL. For the same compound, the fAUC (Plasma [27]) was 22.1 ng·h/mL, the fCmax (Plasma [28]) was 10 ng/mL and the AUC(0-inf) [29] was 1930 ng·h/mL. The fCmax (Plasma [30]) was 37.7 ng/mL, the “inhibition (INH)” value (Homo sapiens [31]) was -17% and the AUC(0-inf) [32] was 25000 ng·h/mL. The half-life [33] was 5.27 h, the AUC(0-inf) [34] was 78.5 ng·h/mL and the “inhibition (INH)” value (Homo sapiens [35]) was -65%. It also gave a fAUC (Plasma [36]) of 602 ng·h/mL and a fCmax (Plasma [37]) of 228 ng/mL.

With `CC(C)c1nc(N(C)S(C)(=O)=O)nc(-c2ccc(F)cc2)c1/C=C/[C@@H](O)C[C@@H](O)CC(=O)O` [ROSUVASTATIN] the “inhibition (INH)” value (Homo sapiens [38]) was 29.9%.
